Calls of active or inactive are those of the source. No cut-off for these calls is given here.
Legend:
[1] = molecular target: T1, Suppressor of tumorigenicity 14 protein (Homo sapiens, UniProt Q9Y5Y6); test: Inhibition of human matriptase
T1 sequence (Q9Y5Y6 whole entry): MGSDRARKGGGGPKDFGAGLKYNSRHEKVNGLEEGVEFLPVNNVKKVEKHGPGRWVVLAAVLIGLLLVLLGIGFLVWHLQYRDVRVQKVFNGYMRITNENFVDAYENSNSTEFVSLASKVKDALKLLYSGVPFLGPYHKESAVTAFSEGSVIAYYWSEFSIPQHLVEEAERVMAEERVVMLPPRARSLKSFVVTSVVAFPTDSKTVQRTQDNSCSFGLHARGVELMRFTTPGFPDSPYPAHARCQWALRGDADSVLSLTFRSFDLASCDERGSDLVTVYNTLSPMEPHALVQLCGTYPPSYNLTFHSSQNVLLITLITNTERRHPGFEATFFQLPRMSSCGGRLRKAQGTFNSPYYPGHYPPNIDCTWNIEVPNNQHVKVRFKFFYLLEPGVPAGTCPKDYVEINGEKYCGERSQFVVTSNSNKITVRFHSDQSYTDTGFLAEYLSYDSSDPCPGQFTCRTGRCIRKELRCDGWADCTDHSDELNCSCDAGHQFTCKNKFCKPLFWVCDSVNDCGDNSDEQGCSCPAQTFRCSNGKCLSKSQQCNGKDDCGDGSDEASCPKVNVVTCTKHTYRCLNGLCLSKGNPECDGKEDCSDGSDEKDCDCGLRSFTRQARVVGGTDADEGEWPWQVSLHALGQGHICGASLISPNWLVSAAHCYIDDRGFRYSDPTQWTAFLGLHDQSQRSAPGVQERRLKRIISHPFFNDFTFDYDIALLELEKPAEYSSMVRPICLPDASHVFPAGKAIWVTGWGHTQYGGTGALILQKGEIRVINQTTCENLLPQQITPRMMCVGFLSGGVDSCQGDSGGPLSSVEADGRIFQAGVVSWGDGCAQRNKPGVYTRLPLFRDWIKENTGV
Procedure, shortened: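 Run at room temperature in 100 mM Tris-HCl (pH 8.5) with 100 mg/mL BSA. Enzyme and inhibitor were preincubated, then t-Boc-Gln-Ala-Arg-AMC was added and fluorescence read at ex 360 nm, em 480 nm over six to seven inhibitor concentrations. Ki came from Dixon plots at two substrate concentrations. A second format used purified matriptase with t-Boc-Gln-Ala-Arg-AFC in 100 mM Tris (pH 8.3) with BSA.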

[2] = molecular target: Prothrombin (Bos taurus, UniProt P00735); test: (§1) Inhibition of bovine thrombin
Procedure, shortened: (§2)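 Room-temperature fluorogenic assay in 100 mM Tris-HCl (pH 8.5) with 100 mg/mL BSA. Enzyme and inhibitor were preincubated, then N-tBoc-Leu-Arg-Arg-AMC substrate was added. Hydrolysis was followed by fluorescence (ex 360 nm, em 480 nm) at six to seven inhibitor concentrations. Ki was taken from Dixon plots of two data sets at different substrate concentrations.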

[3] = Selectivity for human matriptase over bovine thrombin
Procedure, shortened: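 Enzyme was preincubated with inhibitor before substrate addition. Matriptase substrate: t-Boc-Gln-Ala-Arg-AMC; thrombin substrate: N-tBoc-Leu-Arg-Arg-AMC. AMC release read at ex 360/em 480 nm over six to seven inhibitor concentrations. Ki from Dixon plots using two substrate concentrations.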

[4] = molecular target: Prothrombin (Bos taurus) (UniProt P00735); test: as §1; procedure, shortened: as §2

Row | Ki [1] | Ki [2] | Ratio Ki [3] | Activity [4] | Compound
1 | 0.16 µM | 10 µM | 62.5 | – | CC[C@H](C)[C@@H]1NC(=O)[C@@H]2CCCN2C(=O)[C@@H]2CCCN2C(=O)[C@H]([C@@H](C)CC)NC(=O)[C@H](CO)NC(=O)[C@H](CCCCN)NC(=O)[C@H]([C@@H](C)O)NC(=O)[C@@H]2CSCSC[C@H](NC1=O)C(=O)N[C@@H](Cc1ccccc1)C(=O)N1CCC[C@@H]1C(=O)N[C@@H](CC(=O)O)C(=O)NCC(=O)N[C@@H](CCCNC(=N)N)C(=O)N2
2 | – | 45.6 µM | 1.6 | – | CC[C@H](C)[C@@H]1NC(=O)[C@@H]2CCCN2C(=O)[C@@H]2CCCN2C(=O)[C@H]([C@@H](C)CC)NC(=O)[C@H](CO)NC(=O)[C@H](CCCCCN)NC(=O)[C@H]([C@@H](C)O)NC(=O)[C@@H]2CSSC[C@H](NC1=O)C(=O)N[C@@H](Cc1ccccc1)C(=O)N1CCC[C@@H]1C(=O)N[C@@H](CC(=O)O)C(=O)NCC(=O)N[C@@H](CCCNC(=N)N)C(=O)N2
3 | – | – | 50 | – | CC[C@H](C)[C@@H]1NC(=O)[C@@H]2CCCN2C(=O)[C@@H]2CCCN2C(=O)[C@H]([C@@H](C)CC)NC(=O)[C@H](CO)NC(=O)[C@H](CCCCN)NC(=O)[C@H]([C@@H](C)O)NC(=O)[C@@H]2CSSC[C@H](NC1=O)C(=O)N[C@@H](Cc1ccccc1)C(=O)N1CCC[C@@H]1C(=O)N[C@@H](CC(=O)O)C(=O)NCC(=O)N[C@@H](CCCNC(=N)N)C(=O)N2
4 | – | 25.6 µM | 25.6 | – | CC[C@H](C)[C@@H]1NC(=O)[C@@H]2CCCN2C(=O)[C@@H]2CCCN2C(=O)[C@H]([C@@H](C)CC)NC(=O)[C@H](CO)NC(=O)[C@H](CCCCN)NC(=O)[C@H]([C@@H](C)O)NC(=O)[C@@H]2CSSC[C@H](NC1=O)C(=O)N[C@@H](Cc1ccc(-c3ccccc3)cc1)C(=O)N1CCC[C@@H]1C(=O)N[C@@H](CC(=O)O)C(=O)NCC(=O)N[C@@H](CCCNC(=N)N)C(=O)N2
5 | – | 827 µM | 37 | – | CC[C@H](C)[C@@H]1NC(=O)[C@@H]2CCCN2C(=O)[C@@H]2CCCN2C(=O)[C@H]([C@@H](C)CC)NC(=O)[C@H](CO)NC(=O)[C@H](CCCCN)NC(=O)[C@H]([C@@H](C)O)NC(=O)[C@@H]2CSSC[C@H](NC1=O)C(=O)N[C@@H](Cc1ccccc1)C(=O)N1CCC[C@@H]1C(=O)N[C@@H](CC(=O)O)C(=O)NCC(=O)N[C@@H](CCCNC(N)=O)C(=O)N2
6 | – | 16.3 µM | 36 | – | CC[C@H](C)[C@@H]1NC(=O)[C@@H]2CCCN2C(=O)[C@@H]2CCCN2C(=O)[C@H]([C@@H](C)CC)NC(=O)[C@H](CO)NC(=O)[C@H](CCCCN)NC(=O)[C@H]([C@@H](C)O)NC(=O)[C@@H]2CSSC[C@H](NC1=O)C(=O)N[C@@H](Cc1ccc3ccccc3c1)C(=O)N1CCC[C@@H]1C(=O)N[C@@H](CC(=O)O)C(=O)NCC(=O)N[C@@H](CCCNC(=N)N)C(=O)N2
7 | – | – | – | inactive | CC[C@H](C)[C@@H]1NC(=O)[C@@H]2CCCN2C(=O)[C@@H]2CCCN2C(=O)[C@H]([C@@H](C)CC)NC(=O)[C@H](CO)NC(=O)[C@H](CCCN)NC(=O)[C@H]([C@@H](C)O)NC(=O)[C@@H]2CSSC[C@H](NC1=O)C(=O)N[C@@H](Cc1ccccc1)C(=O)N1CCC[C@@H]1C(=O)N[C@@H](CC(=O)O)C(=O)NCC(=O)N[C@@H](CCCNC(=N)N)C(=O)N2
8 | – | 0.86 µM | 0.18 | – | CC[C@H](C)[C@@H]1NC(=O)[C@@H]2CCCN2C(=O)[C@@H]2CCCN2C(=O)[C@H]([C@@H](C)CC)NC(=O)[C@H](CO)NC(=O)[C@H](CCCNC(=N)N)NC(=O)[C@H]([C@@H](C)O)NC(=O)[C@@H]2CSSC[C@H](NC1=O)C(=O)N[C@@H](Cc1ccccc1)C(=O)N1CCC[C@@H]1C(=O)N[C@@H](CC(=O)O)C(=O)NCC(=O)N[C@@H](CCCNC(=N)N)C(=O)N2
9 | – | 40.4 µM | 0.38 | – | CC[C@H](C)[C@@H]1NC(=O)[C@@H]2CCCN2C(=O)[C@@H]2CCCN2C(=O)[C@H]([C@@H](C)CC)NC(=O)[C@H](CO)NC(=O)[C@H](CCCCN)NC(=O)[C@H]([C@@H](C)O)NC(=O)[C@H](CO)NC(=O)[C@H](CCCNC(=N)N)NC(=O)CNC(=O)[C@H](CC(=O)O)NC(=O)[C@H]2CCCN2C(=O)[C@H](Cc2ccccc2)NC(=O)[C@H](CO)NC1=O
10 | – | 164 µM | 1.8 | – | CC[C@H](C)[C@@H]1NC(=O)[C@@H]2CCCN2C(=O)[C@@H]2CCCN2C(=O)[C@H]([C@@H](C)CC)NC(=O)[C@H](CO)NC(=O)[C@H](CCCCN)NC(=O)[C@H]([C@@H](C)O)NC(=O)[C@@H]2CSSC[C@H](NC1=O)C(=O)N[C@@H](Cc1ccccc1)C(=O)N1CCC[C@@H]1C(=O)N[C@@H](CC(=O)O)C(=O)NCC(=O)N[C@@H](Cc1ccc(NC(=N)N)cc1)C(=O)N2
11 | – | 7.63 µM | 8.9 | – | CC[C@H](C)[C@@H]1NC(=O)[C@@H]2CCCN2C(=O)[C@@H]2CCCN2C(=O)[C@H]([C@@H](C)CC)NC(=O)[C@H](CO)NC(=O)[C@H](CCCCN)NC(=O)[C@H]([C@@H](C)O)NC(=O)[C@@H]2CSSC[C@H](NC1=O)C(=O)N[C@@H](Cc1ccccc1)C(=O)N1CCC[C@@H]1C(=O)N[C@@H](CC(=O)O)C(=O)NCC(=O)N[C@@H](CCCCNC(=N)N)C(=O)N2
12 | – | 33.6 µM | 37.8 | – | CC[C@H](C)[C@@H]1NC(=O)[C@@H]2CCCN2C(=O)[C@@H]2CCCN2C(=O)[C@H]([C@@H](C)CC)NC(=O)[C@H](CO)NC(=O)[C@H](CCCCN)NC(=O)[C@H]([C@@H](C)O)NC(=O)[C@@H]2CSSC[C@H](NC1=O)C(=O)N[C@@H](Cc1c(F)c(F)c(F)c(F)c1F)C(=O)N1CCC[C@@H]1C(=O)N[C@@H](CC(=O)O)C(=O)NCC(=O)N[C@@H](CCCNC(=N)N)C(=O)N2
